# Measurements reported in PubChem BioAssay AID588478 (ICCB-Longwood Screening Facility, Harvard Medical School, 2011).
# Several values for one entry are separate records, joined by “and”; a condition that tells them apart may be missing. Equal values may be shown once. About 1,100 (0.33%) of roughly 330,000 compounds were called active.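 Rule for the calls: active = mean inhibition over replicate wells above about 20% (limit read from the data); inactive = the rest.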 What follows is part of a selection rich in actives, with near analogues and random picks from the rest.
# Target: Ubiquitin carboxyl-terminal hydrolase isozyme L5 (Homo sapiens) (UniProt Q9Y5K5)
# Assay: inhibitors of human UCH37 deubiquitinase, primary screen, biochemical, Ub-AMC cleavage, fluorescence (AID 588478);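 note: 0% = compound-free wells with enzyme and 100% = wells lacking proteasome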
# Conditions: purified proteasome/UCH37, Ub-AMC cleavage fluorescence; hits give high values; concentration not given here
# In short: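 Material: human UCH37 enzyme supplied as purified proteasome complex / Amount: 0.15 nM proteasome as dispensed / Buffer or medium: pH 7.4 Tris-HCl (50 mM) with ovalbumin, ATP-MgCl2, DTT / Times: preincubation 30 min, reaction 25 min, room temperature / Technique: AMC fluorescence from Ub-AMC cleavage, excitation 355 nm, emission 460 nm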
# Chain of Ubiquitin carboxyl-terminal hydrolase isozyme L5 (Homo sapiens) (Q9Y5K5 whole entry, looked up): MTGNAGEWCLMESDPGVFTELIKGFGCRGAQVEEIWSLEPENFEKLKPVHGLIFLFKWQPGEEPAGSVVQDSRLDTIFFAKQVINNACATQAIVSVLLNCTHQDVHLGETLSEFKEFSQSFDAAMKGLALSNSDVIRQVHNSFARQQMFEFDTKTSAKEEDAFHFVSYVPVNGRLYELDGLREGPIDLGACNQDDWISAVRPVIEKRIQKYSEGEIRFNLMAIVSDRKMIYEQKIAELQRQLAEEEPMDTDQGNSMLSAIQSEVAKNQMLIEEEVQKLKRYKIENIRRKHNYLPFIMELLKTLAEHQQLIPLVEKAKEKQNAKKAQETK
row,Compound,inhibition
1,O=C(NN=C/C(Br)=C/c1ccccc1)NC1CCCCC1,4.04% (inactive)
2,CN(Cc1ccccc1)C(=O)c1cccc(C(=O)N(C)Cc2ccccc2)c1,0.499% (inactive)
3,COc1cccc(C=NNC(=S)NC2CC3CCC2C3)c1OC (stereo not given),2.43% (inactive)
4,Cc1onc(C(=O)NN)c1C(=O)N1CCN(C(c2ccccc2)c2ccccc2)CC1,1.47% (inactive)
5,Cc1nnc(SCC(=O)N(C(C)C)C(C)C)nc1C,32.8% (active)
6,Cn1nnnc1SCC(=O)N1CCN(C(c2ccccc2)c2ccccc2)CC1,2.55% (inactive)
7,CCN(CC)CCCC(C)n1c2nc(=O)[nH]c(=O)c-2nc2cc(Cl)ccc21 (stereo not given),76% (active)
8,COc1ccc(C(=O)OCC(=O)Nc2ccc3[nH]c(=O)[nH]c3c2)c(OC)c1OC,0.187% (inactive)
9,COc1cc(NS(=O)(=O)c2ccc(NC(=O)c3ccc([N+](=O)[O-])cc3)cc2)ncn1,4.65% (inactive)
10,CC(Oc1ccc(Cl)cc1)C(=O)NN=Cc1ccsc1 (stereo not given),0.279% (inactive)
11,CCS(=O)(=O)N1CCCC(C(=O)NCc2ccc(C)cc2)C1 (stereo not given),9.8% (inactive)
12,COc1cc(C=Nn2c(C)nc3ccccc3c2=O)ccc1O,12.2% (inactive)
13,CCC(=O)Nc1ccc(C(=O)N2CCN(C(=O)c3ccco3)CC2)cc1,31.4% (active)
14,Cc1ccc(NC(=O)Nc2cccnc2)cc1,0.429% (inactive)
15,COc1ccc(C=NNC(=O)CSc2ccccn2)cc1OC,5.41% (inactive)
16,O=C1c2ccccc2NC(c2ccc(-c3cccc(Cl)c3)o2)N1O (stereo not given),-14.2% (inactive)
17,COc1cc(C=NN(C)C)ccc1OC(=O)c1cccs1,0.992% (inactive)
18,COc1ccc(C(C)=NNc2ccc(C(=O)O)cc2)cc1OC,12.1% (inactive)
19,COC(=O)c1ccccc1-c1ccc(C=NNC(N)=O)o1,-17.5% (inactive)
20,Cc1[nH]c2ccccc2c1/C=C(/C#N)C(=O)NC(C)C,11.3% (inactive)
21,CCSc1nc(C)nc2c1oc1ccccc12,22.4% (active)
22,O=C(Cc1ccccc1)NNC(=O)C1CCN(c2ncccn2)CC1,-5.78% (inactive)
23,COc1ccccc1N1CCN(N=C/C=C\c2ccccc2[N+](=O)[O-])CC1,7.46% (inactive)

row,Compound,inhibition
1,CC(=NNC(=O)c1ccc2c(c1)OCO2)c1ccc(O)cc1,3.15% (inactive)
2,CC1(OC(=O)CCc2ccccc2)C(=O)C=C2C=C(c3ccc(C#N)cc3)N(CCc3ccccn3)C=C2C1=O (stereo not given),0.0366% (inactive)
3,CC(=O)N1C(=O)/C(=C2\SC(=S)N(NC(=O)c3ccc(O)cc3)C2=O)c2ccccc21,40.9% (active)
4,CCOC(=O)C1=C(C)N=c2sc(=Cc3ccncc3)c(=O)n2C1c1ccc2c(c1)OCO2 (stereo not given),-0.871% (inactive)
5,CC(C)NC(=O)/C(C#N)=C\c1ccc(N(C)C)c(Br)c1,35.8% (active)
6,CON=C(C(=O)N[C@@H]1C(=O)N2C(C(=O)O)=C(COC(N)=O)CS[C@H]12)c1ccco1,-2.85% (inactive)
7,O=C(CNC(=O)c1cccc(Cl)c1)NN=Cc1cccnc1,3.41% (inactive)
8,C#CCOCCOCCOCCNc1nc(N2CCN(C(=O)[C@H](C(C)C)n3cc(CCO)nn3)CC2)nc(N2CCN(C(=O)[C@H]([C@@H](C)CC)n3cc(CCCN=C(N)N)nn3)CC2)n1,34.8% (active)
9,CN(C)c1ccc(C=NNC(=O)c2nonc2N)cc1[N+](=O)[O-],20.3% (active)
10,COc1nc(Oc2ccc(=O)n(C)n2)nc(N(C)C)n1,29.8% (active)
11,CCOc1ccccc1C=c1sc2nc(-c3ccco3)nn2c1=O,3.89% (inactive)
12,C(=NNc1nc(N2CCOCC2)nc(N2CCOCC2)n1)c1cccnc1,2.78% (inactive)
13,O=C(/C=C/c1ccccc1)c1ccoc1,35.8% (active)
14,Cc1cc(Nc2ccc(C(=O)N3CCCCC3)cc2)c2cccc(C)c2n1,7.53% (inactive)
15,Cn1cccc1/C=C1\SC(=S)N(NC(=O)c2ccc(Cl)cc2)C1=O,1.88% (inactive)
16,CC(C)(C)n1c(=O)[nH]c2c(c1=O)CCC2,-4.38% (inactive)
17,COc1cc(C=NNS(=O)(=O)c2ccc(C)cc2)ccc1OCc1ccc(C(=O)O)cc1,3.97% (inactive)
18,CCOC(=O)c1cccc(NC(=O)c2ccc(F)cc2F)c1,24.8% (active)
19,CCC(C)C(C)=NNC(=O)c1ccc(COc2ccc(Cl)c(C)c2)cc1 (stereo not given),1.66% (inactive)
20,CCN1C[C@@H]2[C@@H]3C(=O)N(Cc4ccccc4)C(=O)[C@@H]3[C@](C)(C1=O)N2C(=O)c1ccc(C(C)(C)C)cc1,28.4% (active)
21,COc1ccc2ccccc2c1C=NNC(=S)Nc1cc(S(=O)(=O)N2CCOCC2)ccc1N1CCOCC1,-8.36% (inactive)
22,CC(=NNC(=O)Cc1c(Cl)cccc1Cl)c1cccnc1,4.49% (inactive)
23,CCOC(=O)c1ccccc1OC(=O)Oc1ccccc1C(=O)OCC,2.7% (inactive)

row,Compound,inhibition
1,CON=C(C(=O)N[C@@H]1C(=O)N2C(C(=O)O)=C(COC(C)=O)CS[C@H]12)c1csc(N)n1,2.25% (inactive) and 5.96% (inactive)
2,C=CCN1C(=O)c2ccc(C(=O)N3CCC(C(=O)OCC)CC3)cc2C1=O,-0.969% (inactive)
3,c1coc(-c2nc3nc4ccccc4n3nc2-c2ccco2)c1,25.1% (active)
4,C#CCOCCOCCOCCNc1nc(N2CCN(C(=O)[C@H](CCCN=C(N)N)n3cc(C(N)[C@@H](C)CC)nn3)CC2)nc(N2CCN(C(=O)[C@H](CO)n3cc([C@@H](N)C(C)C)nn3)CC2)n1 (stereo not given in full),3.95% (inactive)
5,Cc1[nH]c2ccccc2c1C=NNC(=O)CCC(=O)NCc1ccccc1,2.82% (inactive)
6,Cc1ccc(Cn2nnc3c(=O)[nH]c(C4CCN(S(=O)(=O)/C=C/c5ccccc5)CC4)nc32)cc1,0.769% (inactive)
7,Cc1ccc(C=NNC(=O)CSc2nc3ccccc3c(=O)n2-c2ccccc2)s1,4.54% (inactive)
8,COc1ccc(C2/C(=C(/O)c3ccccc3)C(=O)C(=O)N2c2ncccn2)cc1OC (stereo not given),7.11% (inactive)
9,CCN1/C(=C\c2ccc3ccccc3[n+]2CC)Sc2cc(C)ccc21,4.94% (inactive)
10,Cc1ccc(S(=O)(=O)/N=S(\C)C(C)C)cc1 (stereo not given),0.621% (inactive)
11,O=C(c1ccccc1)N1CCC(CC2CC(c3ccc(Cl)cc3)=NO2)(C(=O)NCC2CCCCC2)CC1 (stereo not given),22.5% (active)
12,CCCOc1ccc(CNC(=O)C2CCN(c3nn4c(=O)cc(C)nc4s3)CC2)cc1,1.32% (inactive)
13,CC(=NNc1ccccc1C(=O)O)c1cccs1,10.1% (inactive)
14,CCOc1ccc(C=NNC(=O)c2nnn(-c3nonc3N)c2COc2ccc(F)cc2)cc1,-139% (inactive)
15,CCN(CC)C(=O)N(CC)Cc1ccccc1,-0.131% (inactive)
16,COC1=C(N2CCOCC2)C(=O)c2ccccc2C1=O,33.9% (active)
17,CC(OC(=O)c1ccc(Cl)cc1O)C(=O)NCCC1=CCCCC1 (stereo not given),-2.32% (inactive)
18,CC(=NNC(=O)Cc1c[nH]c2ccccc12)c1ccc2ccccc2c1,-2.68% (inactive)
19,O=C(CN1CCN(C(=O)c2ccco2)CC1)Nc1ccc2c(c1)OCO2,1.43% (inactive)
20,CC(C)[C@H](NC(=O)OCc1ccccc1)C(=O)OCc1ccccc1,0.329% (inactive)
21,O=C1C=C(NS(=O)(=O)c2ccccc2)C(=O)c2ccccc21,16.2% (inactive)
22,Cn1ccc(=Nc2ccc(NC(=O)c3ccc(N=c4ccn(C)c5ccc([N+](=O)[O-])cc45)cc3)cc2)cc1,27.5% (active)
23,O=C(NN=Cc1cc2cc3c(cc2nc1Cl)OCO3)c1ccncc1,-62.6% (inactive)

row,Compound,inhibition
1,COc1ccccc1C=NNc1cc(C)nc2ccc(C)cc12,-45.9% (inactive)
2,CCOC(=O)c1c(N=CC2=C(O)CC(C)(C)CC2=O)sc(C)c1C,-1.87% (inactive)
3,Cc1oc(N=Cc2cccc([N+](=O)[O-])c2)c(C#N)c1C,4.11% (inactive)
4,C[C@H](NC(=O)c1ccccc1Cl)C(=O)OCC(=O)N1CCN(c2ccccc2)CC1,0.507% (inactive)
5,C[n+]1cn(N=Cc2ccccc2)c2ccccc21,0.369% (inactive)
6,CC(C)N(C(=O)CSc1nc(COc2ccccc2)nc2ccccc12)C(C)C,2.03% (inactive)
7,Cc1ccccc1OCC(=O)NN=C1CCOc2c(C)cccc21,-0.822% (inactive)
8,COC(=O)c1ccc(-c2ccc(C=NN3C(=O)C4C5C=CC(CC5)C4C3=O)o2)cc1 (stereo not given),-1.63% (inactive)
9,COc1ccc(CNC(=O)C2(CC3CC(c4ccccc4)=NO3)CCN(C(=O)c3cccc(O)c3)CC2)cc1 (stereo not given),4.4% (inactive)
10,O=C(NN=Cc1ccc(O)cc1)c1csc2ccccc12,3.7% (inactive)
11,Nc1nnnn1N=Cc1cc(Cl)ccc1O,-10.7% (inactive)
12,O=C(N[C@@H](Cc1ccccc1)C(=O)OCc1ccccc1)c1nc[nH]c1C(=O)NC1CCNCC1,-1.66% (inactive)
13,CCCn1nc(Oc2nc(NC(C)C)nc(N(C)C)n2)ccc1=O,6.24% (inactive)
14,O=c1c(=Cc2ccco2)sc2nc(-c3ccccc3Br)nn12,4.51% (inactive)
15,N#CCC(=O)NN=Cc1cn(Cc2cccc3ccccc23)c2ccccc12,1.26% (inactive)
16,Cc1cc([N+](=O)[O-])cc(C=Nn2c(C)nc3ccccc3c2=O)c1O,12.9% (inactive)
17,Cc1nn(Cc2ccc(Cl)cc2Cl)c(Cl)c1C=NNC(=O)CNc1cccc(C(F)(F)F)c1,5.09% (inactive)
18,CC(=NNC(=O)c1nnn(-c2nonc2N)c1CSc1ccc(Cl)cc1)c1ccco1,0.0783% (inactive)
19,CON=CCc1oc(=O)c(NC(=O)c2ccccc2)cc1C(=O)OC,1.47% (inactive)
20,Oc1ccc(C=NNC2=NCCCCC2)c(O)c1,-24.8% (inactive)
21,Oc1ccc(C=NNC(=S)Nc2cccnc2)c(O)c1O,22.7% (active)
